The structures appear in SMILES notation. pIC50: −log10 of the molar value. A value given as a limit tells only on which side of the number the result lay.

Test [1] addresses Muscarinic acetylcholine receptor. The test can be described thus: Binding activity against muscarinic receptor in rat brain using [3H]QNB as the radioligand. The format is tissue-based.
The target of test [2] is T1, D(1A) dopamine receptor (Rattus norvegicus, UniProt P18901). The test can be described thus: Binding activity against dopamine D1 receptor in rat brain, using [3H]SCH-23390 as the radioligand. The format is tissue-based. A digest of the protocol:
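Rat striatum homogenized in 50 mM Tris-HCl pH 7.4 with 5 mM MgSO4, washed and resuspended in 200 vol. Incubated with [3H]SCH 23390 0.45–0.76 nM final, 37 °C, 30 min; nonspecific binding with 1 μM SCH 23390.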

The target in test [3] is T2, D(2) dopamine receptor (Rattus norvegicus, UniProt P61169). Description: Binding activity against Dopamine receptor D2 in rat brain, using [3H]spiperone as the radioligand. Type of test: tissue-based. In a few lines:
(§1)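 Rat striatal membranes; [3H]spiperone 0.95–1.4 nM final, with 40 nM ketanserin in all tubes to mask 5HT-2 sites. Buffer 50 mM Tris-HCl pH 7.4 with 120 mM NaCl, 5 mM KCl, 2 mM CaCl2, 1 mM MgCl2; 37 °C.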

Test [4] deals with T2, D(2) dopamine receptor. The test can be described thus: Binding activity against dopamine receptor D2 in rat brain, using [3H]spiperone as the radioligand. Type of test: tissue-based. In a few lines: as §1
In test [5] the target is Muscarinic acetylcholine receptor. The test can be described thus: Binding activity against muscarinic acetylcholine receptor in rat brain using [3H]QNB as the radioligand. Type of test: tissue-based.
The target of test [6] is T1, D(1A) dopamine receptor. The test can be described thus: Binding activity against Dopamine receptor D1 in rat brain, using [3H]SCH-23390 as the radioligand. The format is tissue-based.
The target in test [7] is T2, D(2) dopamine receptor. Description: Binding activity against dopamine D2 receptor in rat brain, using [3H]spiperone as the radioligand.

T1 sequence (P18901 whole entry): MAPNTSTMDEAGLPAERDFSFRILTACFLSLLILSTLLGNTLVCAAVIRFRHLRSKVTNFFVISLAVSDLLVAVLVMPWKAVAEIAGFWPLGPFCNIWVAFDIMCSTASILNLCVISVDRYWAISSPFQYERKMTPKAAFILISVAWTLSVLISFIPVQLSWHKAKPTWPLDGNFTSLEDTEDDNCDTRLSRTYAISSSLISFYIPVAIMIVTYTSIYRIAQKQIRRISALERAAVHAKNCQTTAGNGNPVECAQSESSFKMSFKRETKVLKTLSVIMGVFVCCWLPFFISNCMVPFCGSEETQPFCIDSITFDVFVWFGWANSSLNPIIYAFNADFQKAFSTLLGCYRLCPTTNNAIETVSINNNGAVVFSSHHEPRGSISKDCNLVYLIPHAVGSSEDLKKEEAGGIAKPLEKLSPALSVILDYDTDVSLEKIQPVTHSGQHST
T2 sequence (P61169 whole entry): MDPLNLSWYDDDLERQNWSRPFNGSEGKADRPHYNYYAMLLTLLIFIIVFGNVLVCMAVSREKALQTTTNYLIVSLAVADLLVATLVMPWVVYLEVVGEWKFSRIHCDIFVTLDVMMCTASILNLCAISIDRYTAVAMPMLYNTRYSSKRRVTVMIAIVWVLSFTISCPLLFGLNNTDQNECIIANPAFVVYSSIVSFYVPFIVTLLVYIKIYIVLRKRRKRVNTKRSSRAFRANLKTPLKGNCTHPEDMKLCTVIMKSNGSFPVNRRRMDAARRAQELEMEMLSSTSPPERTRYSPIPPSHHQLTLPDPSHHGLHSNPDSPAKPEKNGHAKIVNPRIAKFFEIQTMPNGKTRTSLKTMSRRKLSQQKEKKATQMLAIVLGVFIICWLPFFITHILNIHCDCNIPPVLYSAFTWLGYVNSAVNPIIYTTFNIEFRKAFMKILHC

Turning to `CN1CCN(C2=Nc3ccccc3Nc3ccc(Cl)cc32)CC1` [ISOCLOZAPINE], in test [1], the IC50 (in general, the concentration at which inhibition is half-maximal) was determined as 55 nM. Further, the results for the pIC50 on D(1A) dopamine receptor [2] and on D(2) dopamine receptor [3] were 7.20 and 6.66, respectively.

Take `CC1c2ccccc2C=C(N2CCN(C)CC2)c2ccccc21` (stereo unspecified): the pIC50 – broadly, the negative decadic logarithm of the IC50, by convention in mol/L – at D(2) dopamine receptor [4] was 5.58; on D(1A) dopamine receptor [6], 7.13. This molecule returned an IC50 in test [5] of 1020 nM.

With `C/C=C1/c2ccccc2C=C(N2CCN(C)CC2)c2ccccc21`, the results for the negative-log IC50 (pIC50) on D(2) dopamine receptor [4] and at D(1A) dopamine receptor [6] were 5.16 and 6.52, respectively. Further, the IC50 in test [5] is reported as 2600 nM.

For `CN1CCN(C2=Nc3ccccc3Nc3ccccc32)CC1`, the negative-log IC50 (pIC50) at D(1A) dopamine receptor [2] is 6.05; at D(2) dopamine receptor [7] it was < 5.00.

(Values after ChEMBL document CHEMBL1124346 (J Med Chem, 1989).)
